What was measured:
[1] = tested on: Human immunodeficiency virus 1; test: Antiviral activity against HIV1 in human MT4 cell assessed as inhibition of virus spread in presence of 10% fetal bovine serum; assay type: functional; details: Human immunodeficiency virus 1, MT4; read-out: CIC95
How it was run: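 Spread of HIV-1 infection in MT-4 human T-lymphoid cell culture with 10% fetal bovine serum; CIC95 is the concentration inhibiting spread by ≥95%; mean of at least three independent experiments.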

[2] = tested on: Human immunodeficiency virus 1; test: Antiviral activity against HIV1 in human MT4 cell assessed as inhibition of virus spread in presence of 50% normal human serum; assay type: functional; details: Human immunodeficiency virus 1, MT4; read-out: CIC95
How it was run: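 Spread of HIV-1 infection in MT-4 human T-lymphoid cell culture with 50% normal human serum; CIC95 is the concentration inhibiting spread by ≥95%; mean of at least three independent experiments.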

[3] = Oral bioavailability in rat at 3 mg/kg; assay type: ADME, organism-based; details: in vivo
How it was run: (§1)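 In vivo PK: iv dosing in DMSO/PEG400/H₂O mixtures, oral dosing as methylcellulose suspension. Half-life was taken after iv dosing; AUC and Cmax after po dosing.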

[4] = Oral bioavailability in dog at 2 mg/kg; assay type: ADME, organism-based, Canis lupus familiaris; details: in vivo; how it was run: as §1
[5] = Plasma clearance in rat at 3 mg/kg, po or 3 mg/kg, iv; assay type: ADME, organism-based; how it was run: as §1
[6] = Plasma clearance in dog at 1 mg/kg, iv or 2 mg/kg, po; assay type: ADME, organism-based, Canis lupus familiaris; how it was run: as §1
[7] = Inhibition of recombinant HIV1 integrase strand transfer activity
Homo sapiens = species: Homo sapiens; test: Protein binding in human plasma; details: read-out: PPB (converted)
[8] = Protein binding in rat plasma; assay type: ADME, cell-free; details: read-out: PPB (converted)
How it was run: (§2)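 Plasma protein binding was measured by ultrafiltration after a 1 h incubation of compound in plasma at 37 °C.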

[9] = Protein binding in dog plasma; assay type: ADME, cell-free, Canis lupus familiaris; details: read-out: PPB (converted)
How it was run: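 Plasma protein binding measured by ultrafiltration after incubation at 37 °C for 1 h.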

[10] = Oral bioavailability in dog at 4 mg/kg; assay type: ADME, organism-based, Canis lupus familiaris; details: in vivo; how it was run: as §1
[11] = Plasma clearance in dog at 1 mg/kg, iv or 4 mg/kg, po; assay type: ADME, organism-based, Canis lupus familiaris; how it was run: as §1
[12] = Half life in rat at 3 mg/kg, iv; assay type: ADME, organism-based; design: dose 3 mg/kg, route intravenous; details: in vivo; how it was run: as §1
[13] = Half life in dog at 1 mg/kg, iv; assay type: ADME, organism-based, Canis lupus familiaris; design: dose 1 mg/kg, route intravenous; details: in vivo; how it was run: as §1
[14] = AUC in rat at 3 mg/kg, po; assay type: ADME, organism-based; design: dose 3 mg/kg, route oral; details: plasma; how it was run: as §1
[15] = AUC in rat at 10 mg/kg, po; assay type: ADME, organism-based; design: dose 10 mg/kg, route oral; details: plasma; how it was run: as §1
[16] = Cmax in rat at 3 mg/kg, po; assay type: ADME, organism-based; design: dose 3 mg/kg, route oral; details: in vivo; how it was run: as §1
[17] = Cmax in rat at 10 mg/kg, po; assay type: ADME, organism-based; design: dose 10 mg/kg, route oral; details: in vivo; how it was run: as §1
[18] = Volume of distribution at steady state in rat at 3 mg/kg, iv or 3 mg/kg, po; assay type: ADME, organism-based; details: in vivo, read-out: Vdss
[19] = Volume of distribution at steady state in dog at 1 mg/kg, iv or 4 mg/kg, po; assay type: ADME, organism-based, Canis lupus familiaris; details: in vivo, read-out: Vdss
How it was run: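 Dogs received 1 mg/kg intravenously in DMSO/PEG400/H₂O (20%-40%-40%) and 4 mg/kg orally as a 1% methylcellulose suspension. Volume of distribution was derived from the plasma concentration data.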

Liver microsomes = test: Metabolic stability in rat liver microsomes in presence of UDPGA; assay type: ADME, Microsome
Liver = test: Metabolic stability in dog liver microsomes in presence of UDPGA; assay type: ADME, Canis lupus familiaris, Microsome
[20] = Oral bioavailability in rhesus monkey at 6.5 mg/kg; assay type: ADME, organism-based, Macaca mulatta; details: in vivo
How it was run: (§3)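 Rhesus dosed 1 mg/kg iv in DMSO and 6.5 mg/kg po in 0.5% methylcellulose; plasma clearance and oral bioavailability.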

[21] = Plasma clearance in rhesus monkey at 1 mg/kg, iv or 6.5 mg/kg, po; assay type: ADME, organism-based, Macaca mulatta; how it was run: as §3
[22] = molecular target: T1, DNA polymerase alpha catalytic subunit (Homo sapiens, UniProt P09884); test: Inhibition of human DNA polymerase alpha
T1 sequence (P09884 whole entry): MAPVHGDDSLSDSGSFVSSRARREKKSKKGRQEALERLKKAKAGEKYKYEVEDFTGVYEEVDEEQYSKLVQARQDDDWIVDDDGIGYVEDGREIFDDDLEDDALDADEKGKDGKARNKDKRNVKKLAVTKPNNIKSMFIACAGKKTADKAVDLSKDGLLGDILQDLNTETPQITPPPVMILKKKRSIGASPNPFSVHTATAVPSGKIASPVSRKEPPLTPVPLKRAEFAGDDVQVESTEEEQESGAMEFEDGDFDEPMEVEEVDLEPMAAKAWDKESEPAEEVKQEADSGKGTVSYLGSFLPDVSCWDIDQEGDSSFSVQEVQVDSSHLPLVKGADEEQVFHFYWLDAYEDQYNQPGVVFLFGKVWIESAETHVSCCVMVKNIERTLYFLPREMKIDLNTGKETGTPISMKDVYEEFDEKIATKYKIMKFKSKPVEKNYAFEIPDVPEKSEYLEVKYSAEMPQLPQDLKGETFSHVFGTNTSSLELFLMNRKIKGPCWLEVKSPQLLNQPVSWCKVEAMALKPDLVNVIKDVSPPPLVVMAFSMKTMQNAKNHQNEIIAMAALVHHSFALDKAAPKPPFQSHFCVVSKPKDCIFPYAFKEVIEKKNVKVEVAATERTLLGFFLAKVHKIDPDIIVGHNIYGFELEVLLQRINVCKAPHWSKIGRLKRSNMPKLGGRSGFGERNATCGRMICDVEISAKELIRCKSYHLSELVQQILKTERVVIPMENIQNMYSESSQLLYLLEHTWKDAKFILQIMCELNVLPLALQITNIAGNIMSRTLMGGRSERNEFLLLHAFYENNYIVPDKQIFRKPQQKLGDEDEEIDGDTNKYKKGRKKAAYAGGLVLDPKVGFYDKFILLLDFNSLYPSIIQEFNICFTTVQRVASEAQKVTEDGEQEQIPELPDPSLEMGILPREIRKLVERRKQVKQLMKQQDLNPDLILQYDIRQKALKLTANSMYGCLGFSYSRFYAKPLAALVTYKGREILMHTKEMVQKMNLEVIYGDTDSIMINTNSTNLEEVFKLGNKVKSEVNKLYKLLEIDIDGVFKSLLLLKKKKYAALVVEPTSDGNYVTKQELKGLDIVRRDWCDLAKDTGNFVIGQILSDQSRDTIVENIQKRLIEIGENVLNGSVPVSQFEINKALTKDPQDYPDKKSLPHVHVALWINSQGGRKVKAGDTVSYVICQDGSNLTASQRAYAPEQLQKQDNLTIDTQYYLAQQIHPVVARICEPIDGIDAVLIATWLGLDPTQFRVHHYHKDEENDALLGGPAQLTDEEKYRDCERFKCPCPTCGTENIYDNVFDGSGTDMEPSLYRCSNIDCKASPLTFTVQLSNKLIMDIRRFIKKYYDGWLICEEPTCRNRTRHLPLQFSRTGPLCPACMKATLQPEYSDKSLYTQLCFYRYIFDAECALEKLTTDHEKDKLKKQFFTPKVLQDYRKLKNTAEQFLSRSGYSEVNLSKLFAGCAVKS

DNA polymerase beta = DNA polymerase beta (Homo sapiens, UniProt P06746); test: Inhibition of human DNA polymerase beta
[23] = Inhibition of human DNA polymerase gamma
[24] = Inhibition of HIV-RNase-H; design: species or system Human immunodeficiency virus
[25] = Inhibition of HCV polymerase; design: species or system Hepacivirus hominis
[26] = molecular target: Voltage-gated inwardly rectifying potassium channel KCNH2 (Homo sapiens, UniProt Q12809); test: Inhibition of human ERG
Sequence of Voltage-gated inwardly rectifying potassium channel KCNH2 (Q12809 whole entry): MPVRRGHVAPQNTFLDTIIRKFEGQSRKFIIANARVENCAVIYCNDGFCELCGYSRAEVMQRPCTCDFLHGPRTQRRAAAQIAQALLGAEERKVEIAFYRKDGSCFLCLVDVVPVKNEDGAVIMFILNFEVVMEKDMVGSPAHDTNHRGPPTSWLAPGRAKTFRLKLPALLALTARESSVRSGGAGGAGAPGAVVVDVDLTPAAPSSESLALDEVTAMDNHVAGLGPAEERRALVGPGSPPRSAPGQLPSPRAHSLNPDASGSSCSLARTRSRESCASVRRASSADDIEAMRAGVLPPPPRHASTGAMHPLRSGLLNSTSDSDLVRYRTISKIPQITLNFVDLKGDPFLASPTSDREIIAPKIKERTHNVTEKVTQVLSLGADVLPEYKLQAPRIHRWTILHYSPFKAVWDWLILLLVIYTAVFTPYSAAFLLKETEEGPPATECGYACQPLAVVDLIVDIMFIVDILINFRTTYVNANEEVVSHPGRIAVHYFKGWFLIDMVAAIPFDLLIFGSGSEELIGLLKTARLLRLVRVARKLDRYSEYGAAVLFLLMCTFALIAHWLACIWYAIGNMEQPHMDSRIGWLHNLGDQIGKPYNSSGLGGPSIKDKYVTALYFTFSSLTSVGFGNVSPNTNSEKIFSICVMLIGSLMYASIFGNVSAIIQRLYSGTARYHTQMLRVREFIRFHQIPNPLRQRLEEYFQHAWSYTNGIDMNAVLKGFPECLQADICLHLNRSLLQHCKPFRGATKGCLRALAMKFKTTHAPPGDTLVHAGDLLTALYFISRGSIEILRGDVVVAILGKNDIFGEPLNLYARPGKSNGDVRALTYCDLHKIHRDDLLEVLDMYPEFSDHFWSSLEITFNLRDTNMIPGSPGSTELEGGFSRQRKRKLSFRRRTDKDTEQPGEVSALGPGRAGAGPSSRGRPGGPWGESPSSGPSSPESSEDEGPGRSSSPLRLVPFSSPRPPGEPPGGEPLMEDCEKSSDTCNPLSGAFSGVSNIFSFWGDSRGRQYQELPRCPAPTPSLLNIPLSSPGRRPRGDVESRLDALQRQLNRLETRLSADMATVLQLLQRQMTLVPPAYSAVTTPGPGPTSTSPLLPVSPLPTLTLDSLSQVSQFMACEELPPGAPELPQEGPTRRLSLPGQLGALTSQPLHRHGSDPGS

Cytochrome P450 1A2 = molecular target: T2, Cytochrome P450 1A2 (Homo sapiens, UniProt P05177); test: Inhibition of CYP1A2; assay type: ADME
T2 sequence (P05177 whole entry): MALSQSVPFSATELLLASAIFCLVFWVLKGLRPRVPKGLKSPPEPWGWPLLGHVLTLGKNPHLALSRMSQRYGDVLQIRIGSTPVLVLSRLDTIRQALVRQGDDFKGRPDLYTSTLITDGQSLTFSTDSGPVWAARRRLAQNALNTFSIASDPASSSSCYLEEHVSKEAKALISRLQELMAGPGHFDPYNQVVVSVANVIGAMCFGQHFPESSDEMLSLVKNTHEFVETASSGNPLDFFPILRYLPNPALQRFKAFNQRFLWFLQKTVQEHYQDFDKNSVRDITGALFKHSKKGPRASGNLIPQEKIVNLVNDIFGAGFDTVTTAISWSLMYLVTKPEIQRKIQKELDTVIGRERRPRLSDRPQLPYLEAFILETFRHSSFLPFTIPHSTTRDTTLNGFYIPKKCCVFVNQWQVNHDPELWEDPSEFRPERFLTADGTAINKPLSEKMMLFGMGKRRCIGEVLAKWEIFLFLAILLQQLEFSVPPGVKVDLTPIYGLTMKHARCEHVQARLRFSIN

Cytochrome P450 2C19 = Cytochrome P450 2C19 (Homo sapiens, UniProt P33261); test: Inhibition of CYP2C19; assay type: ADME
Sequence of Cytochrome P450 2C19 (P33261 whole entry): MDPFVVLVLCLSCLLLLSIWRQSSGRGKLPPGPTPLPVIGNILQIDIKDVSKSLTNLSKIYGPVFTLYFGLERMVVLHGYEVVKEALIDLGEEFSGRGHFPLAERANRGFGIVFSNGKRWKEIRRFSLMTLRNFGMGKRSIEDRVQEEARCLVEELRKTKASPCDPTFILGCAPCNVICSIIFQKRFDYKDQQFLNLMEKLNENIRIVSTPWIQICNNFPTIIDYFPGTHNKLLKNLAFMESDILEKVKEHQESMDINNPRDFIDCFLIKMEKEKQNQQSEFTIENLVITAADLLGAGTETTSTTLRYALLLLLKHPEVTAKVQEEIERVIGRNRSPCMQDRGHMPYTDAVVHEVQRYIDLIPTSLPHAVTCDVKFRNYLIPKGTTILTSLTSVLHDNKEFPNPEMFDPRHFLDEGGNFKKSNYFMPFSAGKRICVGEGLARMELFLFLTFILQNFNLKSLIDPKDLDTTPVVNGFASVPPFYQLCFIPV

Cytochrome P450 2C9 = Cytochrome P450 2C9 (Homo sapiens, UniProt P11712); test: Inhibition of CYP2C9; assay type: ADME
Sequence of Cytochrome P450 2C9 (P11712 whole entry): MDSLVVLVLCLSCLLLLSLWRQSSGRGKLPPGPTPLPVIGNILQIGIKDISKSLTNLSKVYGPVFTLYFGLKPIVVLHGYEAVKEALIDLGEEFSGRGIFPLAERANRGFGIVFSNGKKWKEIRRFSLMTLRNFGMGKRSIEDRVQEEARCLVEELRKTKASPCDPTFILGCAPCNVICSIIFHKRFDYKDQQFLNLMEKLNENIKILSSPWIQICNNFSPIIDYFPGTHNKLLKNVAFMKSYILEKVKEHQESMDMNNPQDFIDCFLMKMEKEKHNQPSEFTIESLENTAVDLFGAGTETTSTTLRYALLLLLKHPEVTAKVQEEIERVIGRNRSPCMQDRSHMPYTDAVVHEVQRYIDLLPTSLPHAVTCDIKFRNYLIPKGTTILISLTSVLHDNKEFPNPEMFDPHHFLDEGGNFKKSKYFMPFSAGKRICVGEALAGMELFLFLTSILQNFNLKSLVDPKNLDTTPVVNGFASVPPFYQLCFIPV

Cytochrome P450 2D6 = Cytochrome P450 2D6 (Homo sapiens, UniProt P10635); test: Inhibition of CYP2D6; assay type: ADME
Sequence of Cytochrome P450 2D6 (P10635 whole entry): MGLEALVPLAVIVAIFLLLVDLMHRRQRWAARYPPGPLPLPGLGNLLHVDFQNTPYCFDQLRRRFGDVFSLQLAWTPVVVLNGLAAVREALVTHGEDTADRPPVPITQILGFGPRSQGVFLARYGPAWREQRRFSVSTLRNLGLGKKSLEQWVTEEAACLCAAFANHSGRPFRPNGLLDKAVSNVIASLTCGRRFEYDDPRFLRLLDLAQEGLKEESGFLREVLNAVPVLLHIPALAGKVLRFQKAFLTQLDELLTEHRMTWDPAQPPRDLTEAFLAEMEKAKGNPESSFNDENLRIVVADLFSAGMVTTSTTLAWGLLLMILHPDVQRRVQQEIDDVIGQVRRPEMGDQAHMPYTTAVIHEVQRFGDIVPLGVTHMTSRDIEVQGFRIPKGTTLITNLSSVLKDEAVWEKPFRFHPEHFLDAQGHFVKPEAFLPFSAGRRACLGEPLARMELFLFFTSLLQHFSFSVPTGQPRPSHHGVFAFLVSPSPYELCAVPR

Cytochrome P450 3A4 = Cytochrome P450 3A4 (Homo sapiens, UniProt P08684); test: Inhibition of CYP3A4; assay type: ADME
Sequence of Cytochrome P450 3A4 (P08684 whole entry): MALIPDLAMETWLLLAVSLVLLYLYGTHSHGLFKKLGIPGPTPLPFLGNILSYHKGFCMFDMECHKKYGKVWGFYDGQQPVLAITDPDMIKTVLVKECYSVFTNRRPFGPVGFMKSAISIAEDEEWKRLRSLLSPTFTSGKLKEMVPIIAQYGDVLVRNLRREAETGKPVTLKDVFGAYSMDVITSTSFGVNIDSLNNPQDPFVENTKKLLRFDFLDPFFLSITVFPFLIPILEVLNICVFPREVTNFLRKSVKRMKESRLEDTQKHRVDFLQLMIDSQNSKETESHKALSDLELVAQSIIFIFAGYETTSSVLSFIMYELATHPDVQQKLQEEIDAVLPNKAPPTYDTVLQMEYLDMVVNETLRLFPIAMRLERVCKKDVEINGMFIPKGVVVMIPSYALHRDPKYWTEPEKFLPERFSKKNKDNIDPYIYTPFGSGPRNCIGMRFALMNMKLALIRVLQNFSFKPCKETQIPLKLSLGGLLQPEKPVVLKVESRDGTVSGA

[27] = Protein binding in rhesus monkey plasma; assay type: ADME, cell-free, Macaca mulatta; details: read-out: PPB (converted); how it was run: as §2
[28] = Metabolic stability in rhesus monkey liver microsomes in presence of UDPGA; assay type: ADME, Macaca mulatta, Microsome
How it was run: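 Single-point measurement: compound 2 µM, microsomes 0.3 mg/mL, with UDPGA; degradation quantified by LC/MS/MS after 1 h of incubation.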

## CN(C)S(=O)(=O)N(C)[C@H]1CCCn2c1nc(C(=O)NCc1ccc(F)cc1)c(O)c2=O
[1]
  IC95: 12 nM
[2]
  IC95: 31 nM
[3]
  bioavailability: 49%
[4]
  bioavailability: 16%
[5]
  clearance: 14 mL/min/kg
[6]
  clearance: 3.8 mL/min/kg
[7]
  IC50: 5 nM
Homo sapiens
  fraction unbound: 0.13

## CN(C)C(=O)C(=O)N(C)[C@H]1CCCn2c1nc(C(=O)NCc1ccc(F)cc1)c(O)c2=O
[1]
  IC95: 33 nM
[2]
  IC95: 43 nM
[8]
  fraction unbound: 0.16
[9]
  fraction unbound: 0.34
[3]
  bioavailability: 47%
[5]
  clearance: 11 mL/min/kg
[10]
  bioavailability: 39%
[11]
  clearance: 15 mL/min/kg
[12]
  half-life: 14 h
[13]
  half-life: 1.7 h
[14]
  AUC: 2.5 µM·h
[15]
  AUC: 3.8 µM·h
[16]
  Cmax: 2000 nM
[17]
  Cmax: 2500 nM
[18]
  Vd: 3 L/kg
[19]
  Vd: 1.2 L/kg
[7]
  IC50: 12 nM
Homo sapiens
  fraction unbound: 0.37

## CN(C)S(=O)(=O)N(C)[C@@H]1CCCn2c1nc(C(=O)NCc1ccc(F)cc1)c(O)c2=O
[1]
  IC95: 16 nM
[2]
  IC95: 44 nM
Liver microsomes
  Stability: 81 %/hr
Liver
  Stability: 46 %/hr
[8]
  fraction unbound: 0.01
[9]
  fraction unbound: 0.11
[3]
  bioavailability: 63%
[4]
  bioavailability: 42%
[20]
  bioavailability: 9%
[5]
  clearance: 1.8 mL/min/kg
[6]
  clearance: 3.8 mL/min/kg
[21]
  clearance: 27 mL/min/kg
[22]
  IC50: > 200000 nM
DNA polymerase beta
  IC50: > 200000 nM
[23]
  IC50: > 200000 nM
[24]
  IC50: > 25000 nM
[25]
  IC50: > 50000 nM
[26]
  IC50: 20000 nM
Cytochrome P450 1A2
  IC50: > 100000 nM
Cytochrome P450 2C19
  IC50: > 100000 nM
Cytochrome P450 2C9
  IC50: > 100000 nM
Cytochrome P450 2D6
  IC50: > 100000 nM
Cytochrome P450 3A4
  IC50: > 100000 nM
[27]
  fraction unbound: 0.14
[28]
  Stability: 84 %/hr
[7]
  IC50: 7 nM
Homo sapiens
  fraction unbound: 0.19

— ChEMBL document CHEMBL1143246, “Design and synthesis of bicyclic pyrimidinones as potent and orally bioavailable HIV-1 integrase inhibitors” (J Med Chem, 2008)
